pIC50: −log10 of the molar value.
How the values were obtained:
Renca [1] = test: Antiproliferative activity against mouse Renca cell line at 10 uM; type: functional
Method in brief: (§1)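 Growth inhibition at the top 10 μM concentration of a 72 h XTT/PMS proliferation assay (4 h stain, 492 nm, four wells), expressed against 0.1% DMSO control. Cells were in phenol-red-free RPMI with 10% FCS, seeded at 2000 cells/well (HCT15, PC3, CT26, Renca) or 1000 cells/well (HT29), and dosed 24 h after seeding.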

[2] = molecular target: DNA topoisomerase II (Homo sapiens) (UniProt P11388+Q02880); test: Inhibition of topoisomerase 2 DNA cleavage activity; type: protein assay
Method in brief: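 Human topoisomerase II (4 units) incubated with 0.25 μg pRYG DNA and 0.5 mM ATP (final) for 30 min at 37 °C. Stopped with 1% SDS, proteinase K (50 μg/mL, 15 min), CIA extraction, and 1% agarose gel at 75 V for 3.5 h, then post-stained with 0.5 μg/mL ethidium bromide. Reported value is the lowest concentration abolishing relaxed or linear DNA.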

PC-3 [3] = test: Antiproliferative activity against human PC3 cell line at 10 uM; type: functional; method in brief: as §1
HCT-15 [4] = test: Antiproliferative activity against human HCT15 cell line at 10 uM; type: functional; method in brief: as §1
HT-29 [5] = test: Antiproliferative activity against human HT29 cell line at 10 uM; type: functional; method in brief: as §1
CT26 [6] = test: Antiproliferative activity against mouse CT26 cell line at 10 uM; type: functional; method in brief: as §1
[7] = molecular target: T1, DNA topoisomerase 1 (Homo sapiens) (UniProt P11387); test: Inhibition of topoisomerase 1 DNA cleavage activity
T1 sequence (whole entry): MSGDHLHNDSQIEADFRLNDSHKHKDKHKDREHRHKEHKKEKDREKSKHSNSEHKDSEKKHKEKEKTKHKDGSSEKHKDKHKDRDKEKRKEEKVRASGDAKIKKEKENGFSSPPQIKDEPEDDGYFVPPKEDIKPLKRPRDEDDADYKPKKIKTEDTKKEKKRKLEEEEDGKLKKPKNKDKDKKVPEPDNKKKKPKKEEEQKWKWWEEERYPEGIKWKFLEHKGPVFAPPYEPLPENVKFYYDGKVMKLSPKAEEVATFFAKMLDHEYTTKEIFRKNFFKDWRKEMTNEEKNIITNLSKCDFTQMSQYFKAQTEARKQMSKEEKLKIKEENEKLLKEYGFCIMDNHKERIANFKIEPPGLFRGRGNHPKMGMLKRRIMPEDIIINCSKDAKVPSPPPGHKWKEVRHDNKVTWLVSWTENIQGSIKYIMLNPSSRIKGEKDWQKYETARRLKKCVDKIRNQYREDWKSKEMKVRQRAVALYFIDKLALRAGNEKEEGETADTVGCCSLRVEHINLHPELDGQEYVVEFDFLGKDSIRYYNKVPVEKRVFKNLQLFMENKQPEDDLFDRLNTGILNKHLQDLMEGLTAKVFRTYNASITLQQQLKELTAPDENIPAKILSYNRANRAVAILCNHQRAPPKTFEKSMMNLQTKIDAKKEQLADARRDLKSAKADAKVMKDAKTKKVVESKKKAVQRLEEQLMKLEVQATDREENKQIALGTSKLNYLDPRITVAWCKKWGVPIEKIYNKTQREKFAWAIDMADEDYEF
Method in brief: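 Human topoisomerase I (2 units) incubated with 0.25 μg DNA I for 30 min at 37 °C with or without compound. Stopped with 1% SDS, proteinase K (50 μg/mL, 15 min, 37 °C), extracted twice with CIA, and run on 1% agarose (3.5 h, 75 V). Gel stained afterwards with ethidium bromide. Active concentration is the lowest giving complete inhibition, i.e. no relaxed or linear DNA.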

Renca [8] = test: Antiproliferative activity against mouse Renca cell line; type: functional, cell-based
Method in brief: (§2)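 Cells grown in RPMI with 10% heat-inactivated FCS, no antibiotics, 37 °C, 5% CO2, and checked mycoplasma-free. Seeded at 2000 cells/well (HCT15, PC3, CT26, Renca) or 1000 cells/well (HT29). After 24 h, exposed for 72 h to nine concentrations from 1 nM to 10 μM in phenol-red-free medium, 0.1% DMSO final. Read by XTT/PMS reduction (4 h, 492 nm), four wells per concentration. IC50 from a four-parameter logistic fit of growth as % of DMSO control.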

PC-3 [9] = test: Antiproliferative activity against human PC3 cell line; type: functional, cell-based; method in brief: as §2
CT26 [10] = test: Antiproliferative activity against mouse CT26 cell line; type: functional, cell-based; method in brief: as §2
HT-29 [11] = test: Antiproliferative activity against human HT29 cell line; type: functional, cell-based; method in brief: as §2
HCT-15 [12] = test: Antiproliferative activity against human HCT15 cell line; type: functional, cell-based; method in brief: as §2

| Structure (SMILES) | Inhibition [2] [µM] | Inhibition [7] [µM] | pIC50 (PC-3 [9]) | pIC50 (CT26 [10]) | pIC50 (HT-29 [11]) | pIC50 (HCT-15 [12]) | inhibition at 10 µM (Renca [1]) [%] | inhibition at 10 µM (PC-3 [3]) [%] | inhibition at 10 µM (HCT-15 [4]) [%] | inhibition at 10 µM (HT-29 [5]) [%] | inhibition at 10 µM (CT26 [6]) [%] | pIC50 (Renca [8]) |
| --- | --- | --- | --- | --- | --- | --- | --- | --- | --- | --- | --- | --- |
| Cc1ccc(S(=O)(=O)n2cc3c4c2C(=O)c2c(n[nH]c2C2(O)C(=O)N(C)c5ccccc52)C4=NCC3)cc1 (configuration not stated) | – | > 100 | 5.28 | 5.54 | 5.54 | 5.80 | – | – | – | – | – | 5.72 |
| Cc1ccc(S(=O)(=O)n2cc3c4c2C(=O)c2c(cnn2C)C4=NCC3)cc1 | – | 300 | 5.31 | 5.28 | 5.51 | 5.19 | – | – | – | – | – | 6.85 |
| Cc1ccc(S(=O)(=O)n2cc3c4c2C(=O)c2c(-c5ccc(O)cc5)n[nH]c2C4=NCC3)cc1 | 100 | 10 | – | – | – | – | 0 | 0 | 0 | 41 | 0 | – |
| CC[C@@]1(O)C(=O)OCc2c1cc1n(c2=O)Cc2cc3ccccc3nc2-1 [CAMPTOTHECIN] | – | – | 7.28 | 7.47 | 7.52 | 7.74 | – | – | – | – | – | 6.52 |
| COc1cc([C@@H]2c3cc4c(cc3[C@@H](O[C@@H]3O[C@@H]5CO[C@@H](C)O[C@H]5[C@H](O)[C@H]3O)[C@H]3COC(=O)[C@H]23)OCO4)cc(OC)c1O [ETOPOSIDE] | 100 | – | 5.11 | 6.70 | 5.18 | 5.35 | – | – | – | – | – | 5.54 |
| Cc1ccc(S(=O)(=O)n2cc3c4c2C(=O)c2cn[nH]c2C4=NCC3)cc1 | > 300 | 300 | – | – | – | – | 0 | 0 | 0 | 0 | 0 | – |
| Cc1ccc(S(=O)(=O)n2cc3c4c2C(=O)c2[nH]nc(-c5ccc(O)cc5)c2C4=NCC3)cc1 | > 100 | 30 | – | – | – | – | 0 | 0 | 0 | 23 | 0 | – |
| Cc1ccc(S(=O)(=O)n2cc3c4c2C(=O)c2cnn(C)c2C4=NCC3)cc1 | > 100 | > 100 | 5.24 | 5.31 | 5.72 | 5.30 | – | – | – | – | – | 5.34 |
| Cc1ccc(S(=O)(=O)n2cc3c4c2C(=O)c2n[nH]cc2C4=NCC3)cc1 | > 100 | 100 | – | – | – | – | 0 | 0 | 0 | 0 | 0 | – |

The next lines start with results.

| Inhibition [2] [µM] | Inhibition [7] [µM] | pIC50 (PC-3 [9]) | pIC50 (CT26 [10]) | pIC50 (HT-29 [11]) | pIC50 (HCT-15 [12]) | Structure (SMILES) | inhibition at 10 µM (Renca [1]) [%] | inhibition at 10 µM (PC-3 [3]) [%] | inhibition at 10 µM (HCT-15 [4]) [%] | inhibition at 10 µM (HT-29 [5]) [%] | inhibition at 10 µM (CT26 [6]) [%] | pIC50 (Renca [8]) |
| --- | --- | --- | --- | --- | --- | --- | --- | --- | --- | --- | --- | --- |
| 100 | > 100 | – | – | – | – | O=C1c2[nH]ncc2C2=NCCc3c[nH]c1c32 | 0 | 0 | 0 | 0 | 0 | – |
| 100 | > 100 | – | – | – | – | O=C1c2c[nH]nc2C2=NCCc3c[nH]c1c32 | 0 | 0 | 25 | 45 | 0 | – |
| > 100 | 100 | – | – | – | – | O=C1c2[nH]cc3c2C(=NCC3)c2c(-c3ccccc3)n[nH]c21 | 0 | 0 | 0 | 0 | 0 | – |
| 100 | > 100 | – | – | – | – | O=C1c2n[nH]c(-c3ccc(O)cc3)c2C2=NCCc3c[nH]c1c32 | 0 | 0 | 0 | 0 | 0 | – |
| > 300 | 300 | – | – | – | – | O=C1c2[nH]cc3c2C(=NCC3)c2n[nH]c(-c3ccc(O)cc3)c21 | 0 | 0 | 0 | 0 | 0 | – |
| 100 | > 100 | – | 5.15 | 5.44 | – | Cn1ncc2c1C1=NCCc3c[nH]c(c31)C2=O | – | 0 | 0 | – | – | 5.20 |
| > 100 | > 100 | – | – | – | – | Cn1ncc2c1C(=O)c1[nH]cc3c1C2=NCC3 | 6 | 0 | 0 | 4 | 7 | – |
| > 100 | > 100 | – | – | – | 5.57 | O=C1c2[nH]cc3c2C(=NCC3)c2[nH]nc(-c3ccccc3)c21 | 0 | 0 | – | 47 | 0 | – |
| > 100 | 100 | – | – | – | – | Cc1ccc(S(=O)(=O)n2cc3c4c2C(=O)c2c(-c5ccccc5)n[nH]c2C4=NCC3)cc1 | 0 | 0 | 0 | 0 | 0 | – |
| – | 300 | – | – | – | – | Cc1ccc(S(=O)(=O)n2cc3c4c2C(=O)c2[nH]nc(-c5ccccc5)c2C4=NCC3)cc1 | 0 | 0 | 0 | 0 | 0 | – |
